Source: ChEMBL document CHEMBL1144343 (J Med Chem, 2005)
Where a SMILES comes first, the peptide text is derived from it. [ ]: non-standard residue; d: D form. Phe(4-NH2) = Nc1ccc(C[C@H](N)C(=O)O)cc1

Experiments:
[1] = molecular target: T1, Angiotensin II receptor (AT-1) type-1 (Rattus norvegicus, UniProt P29089+P25095); experiment: Displacement of [125I]-Ang II from angiotensin II receptor type 1 in rat liver membranes; format: cell membranes, Membrane
T1 sequence (P29089 whole entry): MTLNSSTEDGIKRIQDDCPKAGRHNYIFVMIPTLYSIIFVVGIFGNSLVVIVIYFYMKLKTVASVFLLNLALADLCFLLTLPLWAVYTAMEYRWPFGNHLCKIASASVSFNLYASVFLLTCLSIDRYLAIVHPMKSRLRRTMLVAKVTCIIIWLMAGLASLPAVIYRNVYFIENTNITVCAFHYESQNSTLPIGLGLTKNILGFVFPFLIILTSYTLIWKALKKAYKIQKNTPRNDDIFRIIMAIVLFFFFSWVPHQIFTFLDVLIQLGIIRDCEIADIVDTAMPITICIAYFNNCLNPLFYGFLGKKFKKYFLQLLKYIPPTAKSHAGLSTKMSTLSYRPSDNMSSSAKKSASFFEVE
T1 sequence (P25095 whole entry): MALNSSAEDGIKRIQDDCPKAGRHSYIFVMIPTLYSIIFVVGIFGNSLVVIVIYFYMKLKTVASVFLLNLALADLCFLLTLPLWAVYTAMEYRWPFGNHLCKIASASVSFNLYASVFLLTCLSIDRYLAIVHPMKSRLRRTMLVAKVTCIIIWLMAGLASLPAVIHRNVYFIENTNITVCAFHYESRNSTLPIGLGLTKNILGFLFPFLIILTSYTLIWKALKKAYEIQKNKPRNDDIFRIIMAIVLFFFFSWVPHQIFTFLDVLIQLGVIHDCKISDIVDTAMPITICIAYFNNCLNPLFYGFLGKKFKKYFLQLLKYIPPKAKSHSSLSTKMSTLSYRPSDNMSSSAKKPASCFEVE

[2] = molecular target: T2, Type-2 angiotensin II receptor (Homo sapiens) (UniProt P50052); experiment: Effect on [3H]thymidine incorporation into PC12 cells expressing AT2 receptors at 1.0 uM; details: PC-12
T2 sequence (whole entry): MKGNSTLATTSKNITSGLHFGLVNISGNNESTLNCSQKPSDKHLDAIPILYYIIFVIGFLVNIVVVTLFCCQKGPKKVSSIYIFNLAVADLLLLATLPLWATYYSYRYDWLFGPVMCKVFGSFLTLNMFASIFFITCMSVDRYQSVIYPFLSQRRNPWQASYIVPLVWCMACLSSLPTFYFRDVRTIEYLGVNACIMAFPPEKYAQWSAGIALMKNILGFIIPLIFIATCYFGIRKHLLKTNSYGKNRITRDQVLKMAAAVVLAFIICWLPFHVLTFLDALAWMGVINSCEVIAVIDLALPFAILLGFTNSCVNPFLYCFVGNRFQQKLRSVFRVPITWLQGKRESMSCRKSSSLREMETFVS

[3] = molecular target: T3, Type-2 angiotensin II receptor (Homo sapiens, UniProt P50052); experiment: Displacement of [125I]-Ang II from angiotensin II receptor type 2 in pig uterus myometrium; set-up: species or system Sus scrofa; details: target entry is the homologue from another species
T3 sequence (P50052 whole entry): T2 sequence (whole entry)
How it was run: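 Porcine uterine myometrial membranes (10 mg tissue equivalent) with 1 µM losartan to block AT1. Tris-HCl pH 7.4 buffer with NaCl, MgCl2, EDTA, 0.2% BSA and peptidase inhibitors. Filtration, γ-counting; nonspecific binding with 1 µM Ang II.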

[4] = system: NG108-15; experiment: Effect on neurite outgrowth in NG108-15 cells after treatment for 3 days (control 2.26%)

Ki [1] [µM]	Activity (Counts/minute) [2]	Ki [3] [µM]	Structure (SMILES)	Activity [4] [%]
> 10			NC(N)=NCCC[C@H](NC(=O)[C@@H](N)CC(=O)O)C(=O)Nc1ccc2c(c1)CN(CC(=O)N[C@@H](Cc1c[nH]cn1)C(=O)N1CCC[C@H]1C(=O)N[C@@H](Cc1ccccc1)C(=O)O)C(=O)[C@H](Cc1ccc(O)cc1)N2	
> 10			CC[C@@H](C)[C@@H](C(=O)N[C@@H](Cc1c[nH]cn1)C(=O)N1CCC[C@H]1C(=O)N[C@@H](Cc1ccccc1)C(=O)O)N1Cc2cccc(NC(=O)[C@@H](NC(=O)[C@H](CCCN=C(N)N)NC(=O)[C@@H](N)CC(=O)O)C(C)C)c2N[C@@H](Cc2ccc(O)cc2)C1=O	
> 10			C[C@H](NC(=O)[C@@H](N)CC(=O)O)C(=O)Nc1cccc2c1N[C@@H](Cc1ccc(O)cc1)C(=O)N(CC(=O)N[C@@H](Cc1c[nH]cn1)C(=O)N1CCC[C@H]1C(=O)N[C@@H](Cc1ccccc1)C(=O)O)C2	
> 10			CC[C@@H](C)[C@@H](C(=O)N[C@@H](Cc1c[nH]cn1)C(=O)N1CCC[C@H]1C(=O)N[C@@H](Cc1ccccc1)C(=O)O)N1Cc2cccc(NC(=O)[C@H](CCCN=C(N)N)NC(=O)[C@@H](N)CC(=O)O)c2N[C@@H](Cc2ccc(O)cc2)C1=O	
> 10	45400	0.003	CC(C)[C@H](NC(=O)[C@H](CCCN=C(N)N)NC(=O)[C@@H](N)CC(=O)O)C(=O)Nc1ccc2c(c1)CN(CC(=O)N[C@@H](Cc1c[nH]cn1)C(=O)N1CCC[C@H]1C(=O)N[C@@H](Cc1ccccc1)C(=O)O)C(=O)[C@H](Cc1ccc(O)cc1)N2	11.1
	68700		Cc1cc(Cn2cnc3c2C[C@@H](C(=O)O)N(C(=O)C(c2ccccc2)c2ccccc2)C3)ccc1N(C)C	
> 10			CC(C)[C@H](NC(=O)[C@H](CCCN=C(N)N)NC(=O)[C@@H](N)CC(=O)O)C(=O)Nc1cccc2c1N[C@@H](Cc1ccc(O)cc1)C(=O)N(CC(=O)N[C@@H](Cc1c[nH]cn1)C(=O)N1CCC[C@H]1C(=O)N[C@@H](Cc1ccccc1)C(=O)O)C2	9.88
> 10			CC[C@H](C)[C@H](NC(=O)[C@H](Cc1ccc(O)cc1)NC(=O)[C@@H](NC(=O)[C@H](CCCN=C(N)N)NC(=O)[C@@H](N)CC(=O)O)C(C)C)C(=O)N[C@@H](Cc1ccc(N)cc1)C(=O)N1CCC[C@H]1C(=O)N[C@@H](Cc1ccccc1)C(=O)O (H-DRVYI[Phe(4-NH2)]PF-OH)	
> 10			CC(C)[C@H](NC(=O)[C@H](C)NC(=O)[C@@H](N)CC(=O)O)C(=O)Nc1cccc2c1N[C@@H](Cc1ccc(O)cc1)C(=O)N(CC(=O)N[C@@H](Cc1c[nH]cn1)C(=O)N1CCC[C@H]1C(=O)N[C@@H](Cc1ccccc1)C(=O)O)C2	
> 10			NC(N)=NCCC[C@H](NC(=O)[C@@H](N)CC(=O)O)C(=O)Nc1cccc2c1N[C@@H](Cc1ccc(O)cc1)C(=O)N(CC(=O)N[C@@H](Cc1c[nH]cn1)C(=O)N1CCC[C@H]1C(=O)N[C@@H](Cc1ccccc1)C(=O)O)C2	9.35
